This is an account of results in ChEMBL document CHEMBL1142297, “2,6-Diaryl-4-phenacylaminopyrimidines as potent and selective adenosine A(2A) antagonists with reduced hERG liability” (Bioorg Med Chem Lett, 2008).

Data set [1] deals with T1, Adenosine receptor A2a (Homo sapiens, UniProt P29274). The data set is described as follows: Displacement of [3H]ZM241385 from human adenosine A2A receptor expressed in HEK293 cells. Format: cell-based.
The species named for another data set is Homo sapiens. The data set is described as follows: Selectivity for human adenosine A2A receptor over human adenosine A1 receptor. The essentials: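 Ki ratio from radioligand displacement in HEK293 cells expressing human receptors. A2A uses [3H]-ZM241385 and A1 uses [3H]-DPCPX. A standard antagonist is included on each plate. Geometric means of 3–6 independent experiments, SD ≤20%.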

Data set [2] in a line: Metabolic stability in human liver microsomes. Format: ADME, Microsome. Background: Liver microsomes are a subcellular fraction often used to study metabolism.
The target of a further data set is Cytochrome P450 3A4 (Homo sapiens, UniProt P08684). Briefly: Inhibition of CYP3A4. Format: ADME. The essentials: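 Recombinant CYP3A4 in microsomes from transfected cells expressing only that isoform, with the fluorescent substrate BFC; ketoconazole as positive control. IC50 determined; compounds with IC50 < 30 µM run in two or three experiments.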
Cytochrome P450 3A4, sequence (P08684 whole entry, canonical isoform): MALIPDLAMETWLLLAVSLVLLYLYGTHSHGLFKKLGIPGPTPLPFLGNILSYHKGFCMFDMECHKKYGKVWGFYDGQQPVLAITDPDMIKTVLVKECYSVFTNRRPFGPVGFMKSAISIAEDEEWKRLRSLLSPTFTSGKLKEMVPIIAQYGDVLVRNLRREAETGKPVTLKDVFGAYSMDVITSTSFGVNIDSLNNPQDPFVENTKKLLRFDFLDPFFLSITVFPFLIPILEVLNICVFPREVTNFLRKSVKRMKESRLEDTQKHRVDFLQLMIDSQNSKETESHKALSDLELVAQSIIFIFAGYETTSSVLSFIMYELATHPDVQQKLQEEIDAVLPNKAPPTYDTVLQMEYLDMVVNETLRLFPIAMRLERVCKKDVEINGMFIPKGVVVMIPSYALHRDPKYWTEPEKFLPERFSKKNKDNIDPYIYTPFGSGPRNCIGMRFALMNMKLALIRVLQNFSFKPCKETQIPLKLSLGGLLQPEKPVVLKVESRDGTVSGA
Data set [3] concerns the target Voltage-gated inwardly rectifying potassium channel KCNH2 (Homo sapiens, UniProt Q12809). The data set is described as follows: Inhibition of human ERG expressed in HEK cells assessed as effect on electric current by patch clamp assay. Type of data set: cell-based, HEK293. Summed up:
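hERG potassium current was recorded by patch clamp in a HEK cell line stably carrying hERG. Each compound was applied at six concentrations (0.1 nM, 1 nM, 10 nM, 100 nM, 1 μM, 10 μM), and its effect on current was read at the end of a 5-min application. Cisapride (30 nM) served as positive control.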
Background: The patch-clamp technique gives a direct electrical read-out from membranes.

Data set [4] can be described thus: Solubility in buffer solution at pH 2. Format: physicochemical. Summed up:
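About 1 mg of solid is weighed into pH 2.00 buffer solution, sonicated 10 min, shaken overnight and centrifuged. The supernatant is quantified by HPLC against a standard curve of known dilutions of authentic sample.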

For the next data set, the target named is Cytochrome P450 2D6 (Homo sapiens, UniProt P10635). The data set is described as follows: Inhibition of CYP2D6. Format: ADME. Summed up: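 Recombinant CYP2D6 in microsomes from transfected cells, with the fluorescent substrate AMMC; quinidine as positive control. IC50 determined; compounds with IC50 < 30 μM assayed in two or three experiments.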
Cytochrome P450 2D6, sequence (P10635 whole entry): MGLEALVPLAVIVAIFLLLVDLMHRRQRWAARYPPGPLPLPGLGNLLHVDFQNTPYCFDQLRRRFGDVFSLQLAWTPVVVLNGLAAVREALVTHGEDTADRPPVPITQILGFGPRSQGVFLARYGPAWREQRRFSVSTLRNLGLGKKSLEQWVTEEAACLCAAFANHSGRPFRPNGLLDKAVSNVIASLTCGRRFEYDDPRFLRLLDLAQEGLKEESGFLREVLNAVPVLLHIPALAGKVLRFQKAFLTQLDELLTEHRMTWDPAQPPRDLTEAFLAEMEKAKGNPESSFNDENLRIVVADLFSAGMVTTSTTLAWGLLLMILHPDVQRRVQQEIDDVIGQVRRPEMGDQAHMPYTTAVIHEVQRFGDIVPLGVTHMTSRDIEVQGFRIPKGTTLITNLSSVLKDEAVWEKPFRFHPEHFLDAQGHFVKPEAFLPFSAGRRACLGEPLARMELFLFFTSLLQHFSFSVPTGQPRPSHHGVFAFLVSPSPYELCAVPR
In data set [5] the target is T1, Adenosine receptor A2a. The data set is described as follows: Antagonist activity at human adenosine A2A receptor expressed in HEK293 cells by cAMP assay. Type of data set: functional, cell-based. A general note: Changes in cAMP serve as a functional read-out for many G protein-coupled receptors.

In brackets after ≈: the same amount, converted by molar mass.

T1 sequence (P29274 whole entry): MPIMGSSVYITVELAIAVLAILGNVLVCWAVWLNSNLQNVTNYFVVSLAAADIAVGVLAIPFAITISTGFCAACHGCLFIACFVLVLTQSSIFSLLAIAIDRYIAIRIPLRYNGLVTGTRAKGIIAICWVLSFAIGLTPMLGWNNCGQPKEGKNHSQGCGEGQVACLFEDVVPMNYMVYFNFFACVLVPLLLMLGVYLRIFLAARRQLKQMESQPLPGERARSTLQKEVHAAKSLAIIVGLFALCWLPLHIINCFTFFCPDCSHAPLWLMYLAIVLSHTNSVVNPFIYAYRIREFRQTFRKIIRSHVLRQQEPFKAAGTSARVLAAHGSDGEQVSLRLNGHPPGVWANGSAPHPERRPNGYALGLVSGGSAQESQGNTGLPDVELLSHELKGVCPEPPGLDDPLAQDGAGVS
Voltage-gated inwardly rectifying potassium channel KCNH2, sequence (Q12809 whole entry): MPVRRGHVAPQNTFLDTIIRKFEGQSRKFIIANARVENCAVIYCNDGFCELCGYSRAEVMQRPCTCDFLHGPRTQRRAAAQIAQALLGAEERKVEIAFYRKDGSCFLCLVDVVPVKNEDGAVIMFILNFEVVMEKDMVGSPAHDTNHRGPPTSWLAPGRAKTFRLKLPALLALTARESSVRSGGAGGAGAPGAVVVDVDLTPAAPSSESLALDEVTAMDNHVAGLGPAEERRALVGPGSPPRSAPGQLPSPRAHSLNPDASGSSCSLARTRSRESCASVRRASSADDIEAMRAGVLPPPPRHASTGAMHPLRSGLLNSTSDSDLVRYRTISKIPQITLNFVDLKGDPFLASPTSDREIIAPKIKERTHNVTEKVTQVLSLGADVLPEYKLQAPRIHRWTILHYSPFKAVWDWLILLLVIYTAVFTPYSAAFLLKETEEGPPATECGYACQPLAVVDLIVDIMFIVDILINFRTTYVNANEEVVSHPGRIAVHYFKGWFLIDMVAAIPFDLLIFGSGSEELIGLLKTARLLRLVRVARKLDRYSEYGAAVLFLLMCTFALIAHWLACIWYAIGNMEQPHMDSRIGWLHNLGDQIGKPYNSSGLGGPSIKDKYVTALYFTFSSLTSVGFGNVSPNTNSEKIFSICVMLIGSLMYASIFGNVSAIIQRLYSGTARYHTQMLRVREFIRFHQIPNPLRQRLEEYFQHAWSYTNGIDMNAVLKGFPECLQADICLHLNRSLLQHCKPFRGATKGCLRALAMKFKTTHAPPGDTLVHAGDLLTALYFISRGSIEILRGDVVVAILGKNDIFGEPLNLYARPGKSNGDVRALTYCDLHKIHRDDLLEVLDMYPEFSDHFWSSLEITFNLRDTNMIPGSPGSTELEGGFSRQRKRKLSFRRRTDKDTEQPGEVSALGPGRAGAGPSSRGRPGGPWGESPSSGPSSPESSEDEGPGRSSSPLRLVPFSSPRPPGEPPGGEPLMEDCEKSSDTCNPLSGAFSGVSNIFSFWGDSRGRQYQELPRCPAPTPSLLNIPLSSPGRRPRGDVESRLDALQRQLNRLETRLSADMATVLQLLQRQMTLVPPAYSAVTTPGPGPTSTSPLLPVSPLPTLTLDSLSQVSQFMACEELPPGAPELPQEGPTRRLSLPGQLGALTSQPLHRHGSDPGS

Broadly, the Ki is a dissociation constant, usually derived from enzyme kinetics or from competition with a known ligand. Low values mean a stronger hold on the target, high ones a looser hold on the target. At Adenosine receptor A2a [1], `COc1ccc(CC(=O)Nc2cc(-n3nc(C)cc3C)nc(-c3ccc(C)o3)n2)cc1F` gave an inhibition constant Ki of 3 nM. In addition, the Selectivity ratio in the data set listed under Homo sapiens amounted to 129.

The compound `COc1ccc(CC(=O)Nc2cc(-n3nc(C)cc3C)nc(-c3ccc(C)o3)n2)cc1C` yielded an inhibition constant (Ki) at Adenosine receptor A2a [1] of 3 nM. Moreover, the Selectivity ratio in the data set filed under Homo sapiens turned out to be 411.

What is called CLint scaled is the capacity of the preparation to metabolise the compound, expressed as a volume cleared per time. In general, IC50 refers to the concentration at which inhibition is half-maximal. In turn, `CCOc1ccc(CC(=O)Nc2cc(-n3nc(C)cc3C)nc(-c3ccccn3)n2)cc1OC` returned a Ki at Adenosine receptor A2a [1] of 1 nM. In data set [2], this compound had a CLint scaled of 47 mL/min/kg. The IC50 against Cytochrome P450 3A4 came to 7000 nM. The Selectivity ratio in the data set filed under Homo sapiens was 257.

For the compound `Cc1cc(C)n(-c2cc(NC(=O)Cc3ccc(N(C)C)cc3)nc(-c3ccc(C)o3)n2)n1`, the affinity at Adenosine receptor A2a [1] corresponds to a Ki of 2 nM. The Selectivity ratio in the data set filed under Homo sapiens amounted to 162.

For `COc1ccc(CC(=O)Nc2cc(-c3nccs3)nc(-c3ccc(C)o3)n2)cc1`, the inhibitory constant (Ki) on Adenosine receptor A2a [1] was 6 nM. In addition, the Selectivity ratio in the data set filed under Homo sapiens was 12.

At Adenosine receptor A2a [1], `COc1ccc(CC(=O)Nc2cc(-n3cccn3)nc(-c3ccc(C)o3)n2)cc1` returned an inhibitory constant (Ki) of 10 nM. The Selectivity ratio in the data set filed under Homo sapiens was 12.

The compound `Cc1cc(C)n(-c2cc(NC(=O)Cc3ccc(CN(C)C)cc3)nc(-c3ccc(C)o3)n2)n1` registered a Ki on Adenosine receptor A2a [1] of 0.2 nM. Moreover, the Selectivity ratio in the data set filed under Homo sapiens was 80.

Compound `Cc1cc(C)n(-c2cc(NC(=O)Cc3ccc(F)c(F)c3)nc(-c3ccc(C)o3)n2)n1` returned an inhibition constant (Ki) on Adenosine receptor A2a [1] of 5 nM. Besides, the Selectivity ratio in the data set filed under Homo sapiens came to 152.

Compound `Cc1cc(C)n(-c2cc(NC(=O)Cc3cc(F)cc(F)c3)nc(-c3ccc(C)o3)n2)n1` returned an inhibitory constant (Ki) on Adenosine receptor A2a [1] of 5 nM. Moreover, the Selectivity ratio in the data set listed under Homo sapiens was 126.

As for `Cc1cc(C)cc(CC(=O)Nc2cc(-n3nc(C)cc3C)nc(-c3ccccn3)n2)c1`, on Adenosine receptor A2a [1], the Ki was found to be 3 nM. The CLint scaled in data set [2] stood at 113 mL/min/kg. The IC50 against Cytochrome P450 3A4 is > 10000 nM. For the same compound, the Selectivity ratio in the data set filed under Homo sapiens is 186.

By solubility is commonly meant the concentration that dissolves in the medium under given conditions. Read a high solubility as much dissolved substance. `COc1cc(CC(=O)Nc2cc(-n3nc(C)cc3C)nc(-c3ccc(C)o3)n2)cc(OC)c1`: the IC50 in data set [3] was > 3000 nM; at Cytochrome P450 2D6, > 5000 nM; against Cytochrome P450 3A4 it was > 5000 nM. The affinity at Adenosine receptor A2a [1], expressed as Ki, was 2 nM. The compound further showed an intrinsic metabolic clearance (CLint scaled) in data set [2] of 78 mL/min/kg. In addition, the solubility in data set [4] was < 100 µg/mL. For the same compound, the Selectivity ratio in the data set listed under Homo sapiens turned out to be 487.

At Adenosine receptor A2a [1], `Cc1cc(C)n(-c2cc(NC(=O)Cc3ccc(S(C)(=O)=O)cc3)nc(-c3ccccn3)n2)n1` registered an inhibition constant Ki of 1 nM. The same compound registered a CLint scaled in data set [2] of 7 mL/min/kg. In data set [4], the solubility was 500 µg/mL (≈ 1080 µM). Further, the IC50 against Cytochrome P450 3A4 was > 10000 nM; at Adenosine receptor A2a [5], 100 nM. In addition, the Selectivity ratio in the data set listed under Homo sapiens was found to be 148.

At Adenosine receptor A2a [1], `COc1ccc(CC(=O)Nc2cc(-n3nc(C)cc3C)nc(-c3ccccn3)n2)cc1` displayed a Ki of 1 nM. Further, at Cytochrome P450 3A4, the concentration for half-maximal inhibition (IC50) worked out at 1800 nM. The Selectivity ratio in the data set listed under Homo sapiens worked out at 66.

As for `Cc1cc(C)n(-c2cc(NC(=O)Cc3ccc(CN4CCOCC4)cc3)nc(-c3ccc(C)o3)n2)n1`, the affinity on Adenosine receptor A2a [1], expressed as Ki, was 0.8 nM. The Selectivity ratio in the data set filed under Homo sapiens turned out to be 179.

`COc1ccc(CC(=O)Nc2cc(-n3nc(C)cc3C)nc(-c3ccc(C)o3)n2)cc1` had a Ki at Adenosine receptor A2a [1] of 4 nM. The Selectivity ratio in the data set listed under Homo sapiens came out at 61.

Consider `COc1ccc(CC(=O)Nc2cc(-c3nccs3)nc(-c3ccccn3)n2)cc1`, for which, on Adenosine receptor A2a [1], the affinity corresponds to a Ki of 1 nM. The Selectivity ratio in the data set filed under Homo sapiens is 18.

In turn, `Cc1cc(C)n(-c2cc(NC(=O)Cc3ccc(NS(C)(=O)=O)cc3)nc(-c3ccc(C)o3)n2)n1` registered a Ki on Adenosine receptor A2a [1] of 5 nM. The Selectivity ratio in the data set listed under Homo sapiens worked out at 90.

For the compound `COc1cc(CC(=O)Nc2cc(-n3nc(C)cc3C)nc(-c3ccccn3)n2)cc(OC)c1`, the affinity on Adenosine receptor A2a [1], expressed as Ki, was 1 nM. At Cytochrome P450 3A4, this compound returned a half-inhibitory concentration (IC50) of 1300 nM. Also, in the data set listed under Homo sapiens, the Selectivity ratio came to 477.

Turning to `COc1ccc(CC(=O)Nc2cc(-n3nc(C)cc3C)nc(-c3ccc(C)o3)n2)cc1OC`, the inhibition constant (Ki) at Adenosine receptor A2a [1] is 2 nM. The Selectivity ratio in the data set filed under Homo sapiens amounted to 180.
